Results taken from ChEMBL document CHEMBL2062386, “Discovery of LFF571: an investigational agent for Clostridium difficile infection” (J Med Chem, 2012).
In brackets after ≈: the same amount, converted by molar mass.

Legend:
Format in all cases: functional
Enterococcus faecium = test: Antibacterial activity against Enterococcus faecium 7130724 by broth microdilution method
Enterococcus faecalis = test: Antibacterial activity against Enterococcus faecalis ATCC 29212 by broth microdilution method
In short: (§1)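 Broth microdilution MICs were run per CLSI M07-A8 (2009). The strain panel included C. difficile ATCC 43255, E. faecalis ATCC 29212 and S. pyogenes ATCC BAA-595.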

Staphylococcus aureus = test: Antibacterial activity against Staphylococcus aureus A4.018 by broth microdilution method
Streptococcus pyogenes = test: Antibacterial activity against Streptococcus pyogenes ATCC BAA-595 by broth microdilution method; in short: as §1
[1] = Antibacterial activity against Clostridium difficile ATCC 43255 by broth microdilution method; details: Clostridioides difficile; in short: as §1
Escherichia coli = test: Inhibition of protein synthesis in Escherichia coli S30 extract at 2 uM after 75 mins by luciferase based luminescence assay relative to GE2270A

Compound	MIC (Enterococcus faecium)	MIC (Enterococcus faecalis)	MIC (Staphylococcus aureus)	MIC (Streptococcus pyogenes)	MIC [1]	inhibition at 2 µM (Escherichia coli)
CNC(=O)C[C@@H]1NC(=O)c2csc(n2)-c2ccc(-c3nc(N(CCCCC(=O)O)C(=O)C[C@H]4CC[C@H](C(=O)O)CC4)cs3)nc2-c2csc(n2)-c2csc(n2)[C@H]([C@@H](O)c2ccccc2)NC(=O)CNC(=O)c2nc(sc2COC)[C@H](C(C)C)NC(=O)c2nc1sc2C	> 32 µg/mL	8 µg/mL (≈ 5.86 µM)	4 µg/mL (≈ 2.93 µM)	32 µg/mL (≈ 23.4 µM)	0.25 µg/mL (≈ 0.183 µM)	30%
CNC(=O)C[C@@H]1NC(=O)c2csc(n2)-c2ccc(-c3nc(N(CCCCC(=O)O)C(=O)[C@H]4CC[C@H]4C(=O)O)cs3)nc2-c2csc(n2)-c2csc(n2)[C@H]([C@@H](O)c2ccccc2)NC(=O)CNC(=O)c2nc(sc2COC)[C@H](C(C)C)NC(=O)c2nc1sc2C	32 µg/mL (≈ 24.2 µM)	16 µg/mL (≈ 12.1 µM)	32 µg/mL (≈ 24.2 µM)	> 32 µg/mL	4 µg/mL (≈ 3.02 µM)	30%
CNC(=O)C[C@@H]1NC(=O)c2csc(n2)-c2ccc(-c3nc(N(C/C=C/C(=O)O)C(=O)O[C@H]4CC[C@H](C(=O)O)CC4)cs3)nc2-c2csc(n2)-c2csc(n2)[C@H]([C@@H](O)c2ccccc2)NC(=O)CNC(=O)c2nc(sc2COC)[C@H](C(C)C)NC(=O)c2nc1sc2C	0.5 µg/mL (≈ 0.37 µM)	0.25 µg/mL (≈ 0.185 µM)	0.5 µg/mL (≈ 0.37 µM)	2 µg/mL (≈ 1.48 µM)	0.03 µg/mL (≈ 0.0222 µM)	67%
CNC(=O)C[C@@H]1NC(=O)c2csc(n2)-c2ccc(-c3nc(N(CCCCC(=O)O)C(=O)O[C@]4(CCCCC(=O)O)CC[C@@H](C(=O)O)CC4)cs3)nc2-c2csc(n2)-c2csc(n2)[C@H]([C@@H](O)c2ccccc2)NC(=O)CNC(=O)c2nc(sc2COC)[C@H](C(C)C)NC(=O)c2nc1sc2C	8 µg/mL (≈ 5.45 µM)	4 µg/mL (≈ 2.73 µM)	8 µg/mL (≈ 5.45 µM)	16 µg/mL (≈ 10.9 µM)	–	50%
CNC(=O)C[C@@H]1NC(=O)c2csc(n2)-c2ccc(-c3nc(N(CCCCC(=O)O)C(=O)OC(CCCCC(=O)O)CCC(=O)O)cs3)nc2-c2csc(n2)-c2csc(n2)[C@H]([C@@H](O)c2ccccc2)NC(=O)CNC(=O)c2nc(sc2COC)[C@H](C(C)C)NC(=O)c2nc1sc2C (stereo not given in full)	32 µg/mL (≈ 22.4 µM)	16 µg/mL (≈ 11.2 µM)	32 µg/mL (≈ 22.4 µM)	> 32 µg/mL	2 µg/mL (≈ 1.4 µM)	50%
CNC(=O)C[C@@H]1NC(=O)c2csc(n2)-c2ccc(-c3nc(N(CCCCC(=O)O)C(=O)N[C@H]4CC[C@H](C(=O)O)CC4)cs3)nc2-c2csc(n2)-c2csc(n2)[C@H]([C@@H](O)c2ccccc2)NC(=O)CNC(=O)c2nc(sc2COC)[C@H](C(C)C)NC(=O)c2nc1sc2C	> 32 µg/mL	16 µg/mL (≈ 11.7 µM)	16 µg/mL (≈ 11.7 µM)	32 µg/mL (≈ 23.4 µM)	1 µg/mL (≈ 0.732 µM)	30%
CNC(=O)C[C@@H]1NC(=O)c2csc(n2)-c2ccc(-c3nc(N(CCCCC(=O)O)C(=O)O[C@@H]4CC[C@@H](C(=O)O)C[C@H]4CCCCC(=O)O)cs3)nc2-c2csc(n2)-c2csc(n2)[C@H]([C@@H](O)c2ccccc2)NC(=O)CNC(=O)c2nc(sc2COC)[C@H](C(C)C)NC(=O)c2nc1sc2C	4 µg/mL (≈ 2.73 µM)	4 µg/mL (≈ 2.73 µM)	8 µg/mL (≈ 5.45 µM)	4 µg/mL (≈ 2.73 µM)	0.25 µg/mL (≈ 0.17 µM)	50%
CNC(=O)C[C@@H]1NC(=O)c2csc(n2)-c2ccc(-c3nc(N(CCCCC(CCC(=O)O)C(=O)O)C(=O)O[C@H]4CC[C@H](C(=O)O)CC4)cs3)nc2-c2csc(n2)-c2csc(n2)[C@H]([C@@H](O)c2ccccc2)NC(=O)CNC(=O)c2nc(sc2COC)[C@H](C(C)C)NC(=O)c2nc1sc2C (stereo not given in full)	8 µg/mL (≈ 5.51 µM)	8 µg/mL (≈ 5.51 µM)	16 µg/mL (≈ 11 µM)	8 µg/mL (≈ 5.51 µM)	0.25 µg/mL (≈ 0.172 µM)	50%
CNC(=O)C[C@@H]1NC(=O)c2csc(n2)-c2ccc(-c3nc(N(CCCCC(=O)O)C(=O)[C@H]4CC[C@@H](C(=O)O)O4)cs3)nc2-c2csc(n2)-c2csc(n2)[C@H]([C@@H](O)c2ccccc2)NC(=O)CNC(=O)c2nc(sc2COC)[C@H](C(C)C)NC(=O)c2nc1sc2C	> 32 µg/mL	> 32 µg/mL	> 32 µg/mL	> 32 µg/mL	> 4 µg/mL	30%
CNC(=O)C[C@@H]1NC(=O)c2csc(n2)-c2ccc(-c3nc(N(CCCC(CCCCCCC(=O)O)C(=O)O)C(=O)O[C@H]4CC[C@H](C(=O)O)CC4)cs3)nc2-c2csc(n2)-c2csc(n2)[C@H]([C@@H](O)c2ccccc2)NC(=O)CNC(=O)c2nc(sc2COC)[C@H](C(C)C)NC(=O)c2nc1sc2C (stereo not given in full)	0.5 µg/mL (≈ 0.334 µM)	0.25 µg/mL (≈ 0.167 µM)	1 µg/mL (≈ 0.669 µM)	1 µg/mL (≈ 0.669 µM)	0.06 µg/mL (≈ 0.0401 µM)	50%
CNC(=O)C[C@@H]1NC(=O)c2csc(n2)-c2ccc(-c3nc(N(CCCC(=O)O)C(=O)CCCC(=O)O)cs3)nc2-c2csc(n2)-c2csc(n2)[C@H]([C@@H](O)c2ccccc2)NC(=O)CNC(=O)c2nc(sc2COC)[C@H](C(C)C)NC(=O)c2nc1sc2C	> 32 µg/mL	> 32 µg/mL	> 32 µg/mL	> 32 µg/mL	> 4 µg/mL	30%
CNC(=O)C[C@@H]1NC(=O)c2csc(n2)-c2ccc(-c3nc(N(CCCC(=O)O)C(=O)c4ccc(C(=O)O)cn4)cs3)nc2-c2csc(n2)-c2csc(n2)[C@H]([C@@H](O)c2ccccc2)NC(=O)CNC(=O)c2nc(sc2COC)[C@H](C(C)C)NC(=O)c2nc1sc2C	32 µg/mL (≈ 24 µM)	16 µg/mL (≈ 12 µM)	32 µg/mL (≈ 24 µM)	> 32 µg/mL	4 µg/mL (≈ 3 µM)	30%
CNC(=O)C[C@@H]1NC(=O)c2csc(n2)-c2ccc(-c3nc(N(CCCCC(=O)O)C(=O)[C@H]4CC[C@H](C(=O)O)CC4)cs3)nc2-c2csc(n2)-c2csc(n2)[C@H]([C@@H](O)c2ccccc2)NC(=O)CNC(=O)c2nc(sc2COC)[C@H](C(C)C)NC(=O)c2nc1sc2C	> 32 µg/mL	32 µg/mL (≈ 23.7 µM)	16 µg/mL (≈ 11.8 µM)	> 32 µg/mL	2 µg/mL (≈ 1.48 µM)	30%
CNC(=O)C[C@@H]1NC(=O)c2csc(n2)-c2ccc(-c3nc(N(CCCCC(=O)O)C(=O)OCCC(CCCCC(=O)O)C(=O)O)cs3)nc2-c2csc(n2)-c2csc(n2)[C@H]([C@@H](O)c2ccccc2)NC(=O)CNC(=O)c2nc(sc2COC)[C@H](C(C)C)NC(=O)c2nc1sc2C (stereo not given in full)	16 µg/mL (≈ 11.2 µM)	8 µg/mL (≈ 5.61 µM)	16 µg/mL (≈ 11.2 µM)	32 µg/mL (≈ 22.4 µM)	0.5 µg/mL (≈ 0.35 µM)	50%
CNC(=O)C[C@@H]1NC(=O)c2csc(n2)-c2ccc(-c3nc(N(CCCCC(=O)O)C(=O)OCC(CCCCC(=O)O)CC(=O)O)cs3)nc2-c2csc(n2)-c2csc(n2)[C@H]([C@@H](O)c2ccccc2)NC(=O)CNC(=O)c2nc(sc2COC)[C@H](C(C)C)NC(=O)c2nc1sc2C (stereo not given in full)	8 µg/mL (≈ 5.61 µM)	8 µg/mL (≈ 5.61 µM)	8 µg/mL (≈ 5.61 µM)	32 µg/mL (≈ 22.4 µM)	1 µg/mL (≈ 0.701 µM)	50%
CNC(=O)C[C@@H]1NC(=O)c2csc(n2)-c2ccc(-c3nc(N(CCCCC(=O)O)C(=O)OCC4CC4C(=O)O)cs3)nc2-c2csc(n2)-c2csc(n2)[C@H]([C@@H](O)c2ccccc2)NC(=O)CNC(=O)c2nc(sc2COC)[C@H](C(C)C)NC(=O)c2nc1sc2C (stereo not given in full)	0.5 µg/mL (≈ 0.374 µM)	0.125 µg/mL (≈ 0.0934 µM)	0.25 µg/mL (≈ 0.187 µM)	2 µg/mL (≈ 1.49 µM)	0.03 µg/mL (≈ 0.0224 µM)	67%
CNC(=O)C[C@@H]1NC(=O)c2csc(n2)-c2ccc(-c3nc(NC(=O)CC[C@H](CC(=O)O)C(=O)O)cs3)nc2-c2csc(n2)-c2csc(n2)[C@H]([C@@H](O)c2ccccc2)NC(=O)CNC(=O)c2nc(sc2COC)[C@H](C(C)C)NC(=O)c2nc1sc2C	8 µg/mL (≈ 6.31 µM)	4 µg/mL (≈ 3.15 µM)	8 µg/mL (≈ 6.31 µM)	> 32 µg/mL	4 µg/mL (≈ 3.15 µM)	30%
CNC(=O)C[C@@H]1NC(=O)c2csc(n2)-c2ccc(-c3nc(N(CCCCC(=O)O)C(=O)O[C@H]4CC[C@](CCCCC(=O)O)(C(=O)O)CC4)cs3)nc2-c2csc(n2)-c2csc(n2)[C@H]([C@@H](O)c2ccccc2)NC(=O)CNC(=O)c2nc(sc2COC)[C@H](C(C)C)NC(=O)c2nc1sc2C	1 µg/mL (≈ 0.682 µM)	0.5 µg/mL (≈ 0.341 µM)	1 µg/mL (≈ 0.682 µM)	4 µg/mL (≈ 2.73 µM)	0.03 µg/mL (≈ 0.0205 µM)	50%
CNC(=O)C[C@@H]1NC(=O)c2csc(n2)-c2ccc(-c3nc(N(CCOCC(=O)O)C(=O)O[C@H]4CC[C@H](C(=O)O)CC4)cs3)nc2-c2csc(n2)-c2csc(n2)[C@H]([C@@H](O)c2ccccc2)NC(=O)CNC(=O)c2nc(sc2COC)[C@H](C(C)C)NC(=O)c2nc1sc2C	2 µg/mL (≈ 1.46 µM)	2 µg/mL (≈ 1.46 µM)	4 µg/mL (≈ 2.92 µM)	4 µg/mL (≈ 2.92 µM)	0.125 µg/mL (≈ 0.0913 µM)	67%
CNC(=O)C[C@@H]1NC(=O)c2csc(n2)-c2ccc(-c3nc(N(CCCCC(=O)O)C(=O)N4CCC(C(=O)O)CC4)cs3)nc2-c2csc(n2)-c2csc(n2)[C@H]([C@@H](O)c2ccccc2)NC(=O)CNC(=O)c2nc(sc2COC)[C@H](C(C)C)NC(=O)c2nc1sc2C	> 32 µg/mL	> 32 µg/mL	> 32 µg/mL	> 32 µg/mL	> 4 µg/mL	30%
CNC(=O)C[C@@H]1NC(=O)c2csc(n2)-c2ccc(-c3nc(NC(=O)CC[C@@H](CC(=O)O)C(=O)O)cs3)nc2-c2csc(n2)-c2csc(n2)[C@H]([C@@H](O)c2ccccc2)NC(=O)CNC(=O)c2nc(sc2COC)[C@H](C(C)C)NC(=O)c2nc1sc2C	32 µg/mL (≈ 25.2 µM)	16 µg/mL (≈ 12.6 µM)	32 µg/mL (≈ 25.2 µM)	> 32 µg/mL	4 µg/mL (≈ 3.15 µM)	30%
CNC(=O)C[C@@H]1NC(=O)c2csc(n2)-c2ccc(-c3nc(N(C)C(=O)CCCC(=O)O)cs3)nc2-c2csc(n2)-c2csc(n2)[C@H]([C@@H](O)c2ccccc2)NC(=O)CNC(=O)c2nc(sc2COC)[C@H](C(C)C)NC(=O)c2nc1sc2C	4 µg/mL (≈ 3.27 µM)	2 µg/mL (≈ 1.63 µM)	2 µg/mL (≈ 1.63 µM)	> 64 µg/mL	–	30%
